Measured values published in ChEMBL document CHEMBL1212762, “In vivo activity of ceftobiprole in murine skin infections due to Staphylococcus aureus and Pseudomonas aeruginosa” (Antimicrob Agents Chemother, 2010).

What was measured:
[1] = test system: Pseudomonas aeruginosa; assay: Antimicrobial activity against Pseudomonas aeruginosa OC 4351 infected in immunocompromized SKH1 mouse assessed as lesion volume at 1.6 mg/kg/day, sc measured after 48 hrs postinfection (reference value: 2234 mm3); assay type: functional; details: route subcutaneous
[2] = test system: Pseudomonas aeruginosa; assay: Antimicrobial activity against Pseudomonas aeruginosa OC 4351 infected in immunocompromized SKH1 mouse assessed as lesion volume at 6.2 mg/kg/day, sc measured after 48 hrs postinfection (reference value: 2234 mm3); assay type: functional; details: route subcutaneous
[3] = test system: Pseudomonas aeruginosa; assay: Antimicrobial activity against Pseudomonas aeruginosa OC 4351 infected in immunocompromized SKH1 mouse assessed as lesion volume at 25 mg/kg/day, sc measured after 48 hrs postinfection (reference value: 2234 mm3); assay type: functional; details: route subcutaneous
[4] = test system: Pseudomonas aeruginosa; assay: Antimicrobial activity against Pseudomonas aeruginosa OC 4351 infected in immunocompromized SKH1 mouse assessed as lesion volume at 100 mg/kg/day, sc measured after 48 hrs postinfection (reference value: 2234 mm3); assay type: functional; details: route subcutaneous
[5] = test system: Pseudomonas aeruginosa; assay: Antimicrobial activity against Pseudomonas aeruginosa OC 4354 infected in immunocompromized SKH1 mouse assessed as lesion volume at 1.6 mg/kg/day, sc measured after 48 hrs postinfection (reference value: 2195 mm3); assay type: functional; details: route subcutaneous
[6] = test system: Pseudomonas aeruginosa; assay: Antimicrobial activity against Pseudomonas aeruginosa OC 4354 infected in immunocompromized SKH1 mouse assessed as lesion volume at 6.2 mg/kg/day, sc measured after 48 hrs postinfection (reference value: 2195 mm3); assay type: functional; details: route subcutaneous
[7] = test system: Pseudomonas aeruginosa; assay: Antimicrobial activity against Pseudomonas aeruginosa OC 4354 infected in immunocompromized SKH1 mouse assessed as lesion volume at 25 mg/kg/day, sc measured after 48 hrs postinfection (reference value: 2195 mm3); assay type: functional; details: route subcutaneous
[8] = test system: Pseudomonas aeruginosa; assay: Antimicrobial activity against Pseudomonas aeruginosa OC 4354 infected in immunocompromized SKH1 mouse assessed as lesion volume at 100 mg/kg/day, sc measured after 48 hrs postinfection (reference value: 2195 mm3); assay type: functional; details: route subcutaneous
[9] = test system: Pseudomonas aeruginosa; assay: Antimicrobial activity against Pseudomonas aeruginosa OC 4351 infected in immunocompromized SKH1 mouse assessed as log change in bacterial colony forming unit at 1.6 mg/kg/day, sc; assay type: functional; details: route subcutaneous
Outline: (§1)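 Female SKH1 hairless mice made neutropenic with ip cyclophosphamide (150 mg/kg 5 days and 100 mg/kg 1 day before infection). 0.2 ml s.c. Cytodex bead (0.1% vol/vol) inoculum in BHI: OC 4351 left flank, OC 4354 right flank. Drug s.c. at 1, 3, 25, 27 h postinfection. Killed at 48 h; skin homogenised in saline, plated on TSA 18 h 37°C; Δlog CFU/g versus inoculum. 5 mice/dose, run twice.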

[10] = test system: Pseudomonas aeruginosa; assay: Antimicrobial activity against Pseudomonas aeruginosa OC 4351 infected in immunocompromized SKH1 mouse assessed as log change in bacterial colony forming unit at 25 mg/kg/day, sc; assay type: functional; details: route subcutaneous; outline: as §1
[11] = test system: Pseudomonas aeruginosa; assay: Antimicrobial activity against Pseudomonas aeruginosa OC 4351 infected in immunocompromized SKH1 mouse assessed as log change in bacterial colony forming units at 25 mg/kg/day, sc; assay type: functional; details: route subcutaneous; outline: as §1
[12] = test system: Pseudomonas aeruginosa; assay: Antimicrobial activity against Pseudomonas aeruginosa OC 4351 infected in immunocompromized SKH1 mouse assessed as log change in bacterial colony forming unit at 100 mg/kg/day, sc; assay type: functional; details: route subcutaneous; outline: as §1
[13] = test system: Pseudomonas aeruginosa; assay: Antimicrobial activity against Pseudomonas aeruginosa OC 4354 infected in immunocompromized SKH1 mouse assessed as log change in bacterial colony forming unit at 1.6 mg/kg/day, sc; assay type: functional; details: route subcutaneous; outline: as §1
[14] = test system: Pseudomonas aeruginosa; assay: Antimicrobial activity against Pseudomonas aeruginosa OC 4354 infected in immunocompromized SKH1 mouse assessed as log change in bacterial colony forming unit at 6.2 mg/kg/day, sc; assay type: functional; details: route subcutaneous; outline: as §1
[15] = test system: Pseudomonas aeruginosa; assay: Antimicrobial activity against Pseudomonas aeruginosa OC 4354 infected in immunocompromized SKH1 mouse assessed as log change in bacterial colony forming unit at 25 mg/kg/day, sc; assay type: functional; details: route subcutaneous; outline: as §1
[16] = test system: Pseudomonas aeruginosa; assay: Antimicrobial activity against Pseudomonas aeruginosa OC 4354 infected in immunocompromized SKH1 mouse assessed as log change in bacterial colony forming unit at 100 mg/kg/day, sc; assay type: functional; details: route subcutaneous; outline: as §1
[17] = fT>MIC in Pseudomonas aeruginosa OC 4351 infected sc dosed SKH1 mouse at 50 mg/kg, sc administered twice at 1 and 3 hrs after infection; assay type: functional; details: route subcutaneous
[18] = fT>MIC in Pseudomonas aeruginosa OC 4354 infected sc dosed SKH1 mouse at 50 mg/kg, sc administered twice at 1 and 3 hrs after infection; assay type: functional; details: route subcutaneous
[19] = fT>MIC in Pseudomonas aeruginosa OC 4351 infected sc dosed SKH1 mouse administered in 24 hrs dosing interval; assay type: functional
[20] = fT>MIC in Pseudomonas aeruginosa OC 4354 infected sc dosed SKH1 mouse administered in 24 hrs dosing interval; assay type: functional
Outline: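 Plasma levels came from female hairless SKH1 mice given single s.c. doses at the nape 24 h after flank s.c. infection with Cytodex beads. S. aureus work used immunocompetent mice. P. aeruginosa work used mice made neutropenic with cyclophosphamide i.p., 150 mg/kg at day −5 and 100 mg/kg at day −1. Drug assayed by HPLC with diode-array detection. Noncompartmental analysis.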

[21] = Half life in immunocompromized SKH1 mouse plasma at 50 mg/kg, sc; assay type: ADME, organism-based; design: dose 50 mg/kg, route subcutaneous
[22] = Half life in immunocompromized SKH1 mouse plasma at 12.5 mg/kg, sc; assay type: ADME, organism-based; design: dose 12.5 mg/kg, route subcutaneous
Outline: (§2)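 Female SKH1 hairless mice, immunocompetent or cyclophosphamide-neutropenic, infected s.c. with MRSA OC 8525 or P. aeruginosa OC 4354 on the Cytodex beads (left flank), sterile beads on the right. Single dose 24 h later: s.c. at the nape, or linezolid 50 mg/kg oral. Plasma and skin (DMSO homogenate) sampled over time, HPLC with diode array.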

[23] = Tmax in immunocompromized SKH1 mouse plasma at 50 mg/kg, sc; assay type: ADME, organism-based; design: dose 50 mg/kg, route subcutaneous; outline: as §2
[24] = Tmax in immunocompromized SKH1 mouse plasma at 12.5 mg/kg, sc; assay type: ADME, organism-based; design: dose 12.5 mg/kg, route subcutaneous; outline: as §2
[25] = test system: Plasma; assay: fCmax in immunocompromized SKH1 mouse plasma at 50 mg/kg, sc; assay type: ADME, organism-based; design: dose 50 mg/kg, route subcutaneous; details: in vivo; outline: as §2
[26] = test system: Plasma; assay: fCmax in immunocompromized SKH1 mouse plasma at 12.5 mg/kg, sc; assay type: ADME, organism-based; design: dose 12.5 mg/kg, route subcutaneous; details: in vivo; outline: as §2
[27] = test system: Plasma; assay: fAUC (0-infinity) in immunocompromized SKH1 mouse plasma at 50 mg/kg, sc; assay type: ADME, organism-based; design: dose 50 mg/kg, route subcutaneous; details: in vivo; outline: as §2
[28] = test system: Plasma; assay: fAUC (0-infinity) in immunocompromized SKH1 mouse plasma at 12.5 mg/kg, sc; assay type: ADME, organism-based; design: dose 12.5 mg/kg, route subcutaneous; details: in vivo; outline: as §2
[29] = test system: Pseudomonas aeruginosa; assay: Antimicrobial activity against Pseudomonas aeruginosa OC 4351 assessed as inhibition of growth by broth microdilution method; assay type: functional
[30] = test system: Pseudomonas aeruginosa; assay: Antimicrobial activity against Pseudomonas aeruginosa OC 4354 assessed as inhibition of growth by broth microdilution method; assay type: functional
[31] = Ratio of fAUC to MIC in Staphylococcus aureus OC 4172 infected sc dosed SKH1 mouse; assay type: functional
Outline: (§3)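 Free-drug plasma AUC, converted from μg·min/ml to μg·h/ml, divided by the MIC of the infecting S. aureus strain.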

[32] = Ratio of fAUC to MIC in Staphylococcus aureus OC 8525 infected sc dosed SKH1 mouse; assay type: functional; outline: as §3
[33] = Protein binding in mouse plasma; assay type: ADME, cell-free; details: read-out: PPB (converted)
[34] = Half life in immunocompetent SKH1 mouse plasma at 50 mg/kg, sc; assay type: ADME, organism-based; design: dose 50 mg/kg, route subcutaneous
[35] = Tmax in immunocompetent SKH1 mouse plasma at 50 mg/kg, sc; assay type: ADME, organism-based; design: dose 50 mg/kg, route subcutaneous; outline: as §2
[36] = test system: Plasma; assay: fCmax in immunocompetent SKH1 mouse plasma at 50 mg/kg, sc; assay type: ADME, organism-based; design: dose 50 mg/kg, route subcutaneous; details: in vivo; outline: as §2
[37] = test system: Plasma; assay: fAUC (0-infinity) in immunocompetent SKH1 mouse plasma at 50 mg/kg, sc; assay type: ADME, organism-based; design: dose 50 mg/kg, route subcutaneous; details: in vivo; outline: as §2
[38] = test system: Staphylococcus aureus; assay: Antimicrobial activity against methicillin-resistant Staphylococcus aureus OC 8525 infected immunocompetent SKH1 mouse assessed as lesion volume at 25 mg/kg/day, sc measured after 48 hrs postinfection (reference value: 1535 mm3); details: route subcutaneous
[39] = test system: Staphylococcus aureus; assay: Antimicrobial activity against methicillin-resistant Staphylococcus aureus OC 8525 infected immunocompetent SKH1 mouse assessed as lesion volume at 1.6 mg/kg/day, sc measured after 48 hrs postinfection (reference value: 1535 mm3); details: route subcutaneous
[40] = test system: Staphylococcus aureus; assay: Antimicrobial activity against methicillin-resistant Staphylococcus aureus OC 8525 infected immunocompetent SKH1 mouse assessed as lesion volume at 6.2 mg/kg/day, sc measured after 48 hrs postinfection (reference value: 1535 mm3); details: route subcutaneous
[41] = test system: Staphylococcus aureus; assay: Antimicrobial activity against methicillin-resistant Staphylococcus aureus OC 8525 infected immunocompetent SKH1 mouse assessed as lesion volume at 100 mg/kg/day, sc measured after 48 hrs postinfection (reference value: 1535 mm3); details: route subcutaneous
[42] = test system: Staphylococcus aureus; assay: Antimicrobial activity against methicillin-susceptible Staphylococcus aureus Smith OC 4172 infected immunocompetent SKH1 mouse assessed as lesion volume at 25 mg/kg/day, sc measured after 48 hrs postinfection (reference value: 1181 mm3); details: route subcutaneous
[43] = test system: Staphylococcus aureus; assay: Antimicrobial activity against methicillin-susceptible Staphylococcus aureus Smith OC 4172 infected immunocompetent SKH1 mouse assessed as lesion volume at 1.6 mg/kg/day, sc measured after 48 hrs postinfection (reference value: 1181 mm3); details: route subcutaneous
[44] = test system: Staphylococcus aureus; assay: Antimicrobial activity against methicillin-susceptible Staphylococcus aureus Smith OC 4172 infected immunocompetent SKH1 mouse assessed as lesion volume at 6.2 mg/kg/day, sc measured after 48 hrs postinfection (reference value: 1181 mm3); details: route subcutaneous
[45] = test system: Staphylococcus aureus; assay: Antimicrobial activity against methicillin-susceptible Staphylococcus aureus Smith OC 4172 infected immunocompetent SKH1 mouse assessed as lesion volume at 100 mg/kg/day, sc measured after 48 hrs postinfection (reference value: 1181 mm3); details: route subcutaneous

C[C@@H](O)[C@H]1C(=O)N2C(C(=O)O)=C(S[C@@H]3CN[C@H](C(=O)N(C)C)C3)[C@H](C)[C@H]12 [MEROPENEM]
Activity [1]: 1190 mm3 | Activity [2]: 992 mm3 | Activity [3]: 862 mm3 | Activity [4]: 602 mm3 | Activity [5]: 1316 mm3 | Activity [6]: 1030 mm3 | Activity [7]: 926 mm3 | Activity [8]: 810 mm3 | deltalog10CFU [9]: 0.2 | deltalog10CFU [10]: 0.2 | deltalog10CFU [11]: -0.9 | deltalog10CFU [12]: -1 | deltalog10CFU [13]: 0.7 | deltalog10CFU [14]: 0.5 | deltalog10CFU [15]: -1.1 | deltalog10CFU [16]: -1.1 | fT>MIC [17]: 2 h | fT>MIC [18]: 1.9 h | fT>MIC [19]: 8.5% | fT>MIC [20]: 8% | half-life [21]: 8.6 min | half-life [22]: 13.6 min | Tmax [23]: 7.5 min | Tmax [24]: 7.5 min | fCmax [25]: 72 µg/mL | fCmax [26]: 11 µg/mL | fAUC [27]: 1837 µg·min/mL | fAUC [28]: 268 µg·min/mL | MIC [29]: 0.12 µg/mL | MIC [30]: 0.5 µg/mL

CN[C@H](CC(C)C)C(=O)N[C@H]1C(=O)N[C@@H](CC(N)=O)C(=O)N[C@H]2C(=O)N[C@H]3C(=O)N[C@H](C(=O)N[C@H](C(=O)O)c4cc(O)cc(O)c4-c4cc3ccc4O)[C@H](O)c3ccc(c(Cl)c3)Oc3cc2cc(c3O[C@@H]2O[C@H](CO)[C@@H](O)[C@H](O)[C@H]2O[C@H]2C[C@](C)(N)[C@H](O)[C@H](C)O2)Oc2ccc(cc2Cl)[C@H]1O [VANCOMYCIN]
fAUC/MIC [31]: 2070 | fAUC/MIC [32]: 2070 | fraction unbound [33]: 0.75 | half-life [34]: 22 min | Tmax [35]: 10 min | fCmax [36]: 40 µg/mL | fAUC [37]: 2070 µg·min/mL | Activity [38]: 927 mm3 | Activity [39]: 1637 mm3 | Activity [40]: 1392 mm3 | Activity [41]: 606 mm3 | Activity [42]: 916 mm3 | Activity [43]: 1386 mm3 | Activity [44]: 1211 mm3 | Activity [45]: 437 mm3
